# Source: ChEMBL document CHEMBL1127078, “Fluorocyclopropyl quinolones. 1. Synthesis and structure-activity relationships of 1-(2-fluorocyclopropyl)-3-pyridonecarboxylic acid antibacterial agents” (J Med Chem, 1993)
# Experiments:
# Proteus vulgaris = test: Tested for minimum inhibitory concentration against Proteus vulgaris 08601; type: functional
# Summary of the method: (§1)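 Twofold broth microdilution in Mueller-Hinton broth, inoculum approximately 10^6 cfu/mL. Plates incubated 18 h at 37 °C. MIC taken as the lowest concentration preventing visible bacterial growth.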
# Streptococcus pyogenes = test: Tested for minimum inhibitory concentration against Streptococcus pyogenes G-36; type: functional; summary of the method: as §1
# Staphylococcus aureus [1] = test: Tested for minimum inhibitory concentration against Staphylococcus aureus 209P; type: functional; summary of the method: as §1
# Enterococcus faecalis = test: Tested for minimum inhibitory concentration against Enterococcus faecalis ATCC 19433; type: functional; summary of the method: as §1
# [2] = tested on: Staphylococcus epidermidis; test: Tested for minimum inhibitory concentration against Staphylococcus epidermidis 56556; type: functional; summary of the method: as §1
# Pseudomonas aeruginosa = test: Tested for minimum inhibitory concentration against Pseudomonas aeruginosa 32121; type: functional; summary of the method: as §1
# Klebsiella pneumoniae = test: Tested for minimum inhibitory concentration against Klebsiella pneumoniae; type: functional; summary of the method: as §1
# Staphylococcus aureus [3] = test: Tested for minimum inhibitory concentration against Staphylococcus aureus Smith; type: functional; summary of the method: as §1
# [4] = biological target: DNA gyrase (Escherichia coli) (UniProt P0AES6+P0AES4); test: (§2) Dose required to inhibit DNA gyrase in Escherichia coli; type: protein-complex assay
# [5] = Partition coefficient of the compound; type: ADME; settings: CHCl3-0.1 M phosphate buffer (pH 7.4)
# Summary of the method: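 Shake-flask distribution between CHCl3 and 0.1 M sodium phosphate buffer pH 7.4, each phase presaturated with the other. About 1–2 mg sample dissolved in the aqueous phase and its UV maximum absorbance recorded. Equal 10 mL volumes shaken 30 min at room temperature, then left 1 h to separate. Aqueous-layer UV maximum re-read. P' calculated as a ratio of the absorbance readings.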
# Escherichia coli [6] = test: Tested for minimum inhibitory concentration against Escherichia coli KL-16; type: functional; summary of the method: as §1
# Escherichia coli [7] = test: as §2; type: functional; settings: read-out: ID50 (the source's name)
# Escherichia coli [8] = test: Tested for minimum inhibitory concentration against Escherichia coli KL16; type: functional; summary of the method: as §1
# Escherichia coli [9] = test: Tested for minimum inhibitory concentration against Escherichia coli NIHJ; type: functional; summary of the method: as §1
# Enterobacter cloacae [10] = test: (§3) Tested for minimum inhibitory concentration against Enterobacter cloacae 03400; type: functional; summary of the method: as §1
# Enterobacter cloacae [11] = test: as §3; type: functional; remark: listed apart in the source
# [12] = Proteus vulgaris, read-out: MIC
# [13] = Escherichia coli, read-out: MIC
# [14] = Staphylococcus aureus, read-out: MIC
# [15] = Enterococcus faecalis, ATCC 19433, read-out: MIC
# [16] = Staphylococcus epidermidis, read-out: MIC
# [17] = Pseudomonas aeruginosa, read-out: MIC
# [18] = Klebsiella pneumoniae, read-out: MIC
MIC (Streptococcus pyogenes),MIC (Staphylococcus aureus [1]),MIC (Enterococcus faecalis),MIC [2],MIC (Pseudomonas aeruginosa),MIC (Klebsiella pneumoniae),MIC (Staphylococcus aureus [3]),MIC (Proteus vulgaris; [12]),SMILES,further results
,,,0.2 µg/mL,0.1 µg/mL,<=0.05 ug ml-1,,,CN1CCN(c2cc3c(cc2F)c(=O)c(C(=O)O)cn3[C@@H]2C[C@@H]2F)CC1 (stereo in doubt; 38) [listing 2 of 2 here],P' [5]: 7.3; MIC (Escherichia coli [6]): 0.025 µg/mL
50 µg/mL,0.78 µg/mL,12.5 µg/mL,0.78 µg/mL,0.39 µg/mL,0.2 µg/mL,0.39 µg/mL,,CN1CCN(c2cc3c(cc2F)c(=O)c(C(=O)O)cn3C2CC2F)CC1 (stereo in doubt; 27) [listing 2 of 2 here],MIC (Proteus vulgaris): 0.1 µg/mL; MIC (Escherichia coli [6]): 0.1 µg/mL
,,,,,,,≤ 0.05 µg/mL,CN1CCN(c2cc3c(cc2F)c(=O)c(C(=O)O)cn3[C@@H]2C[C@@H]2F)CC1 (stereo in doubt; 39) [listing 1 of 2 here],"MIC (Escherichia coli [9]): ≤ 0.05 µg/mL; P' [5]: 7; MIC (Enterobacter cloacae [11]): ≤ 0.05 µg/mL; MIC (Streptococcus pyogenes; Streptococcus pyogenes, read-out: MIC): 1.56 µg/mL; MIC (Staphylococcus aureus [1]; [14]): 0.1 µg/mL; MIC (Enterococcus faecalis; [15]): 0.78 µg/mL; MIC (Escherichia coli [6]; [13]): 0.05 µg/mL; MIC [2, 16]: 0.2 µg/mL; MIC (Pseudomonas aeruginosa; [17]): 0.2 µg/mL; MIC (Klebsiella pneumoniae; [18]): 0.1 µg/mL; MIC (Staphylococcus aureus [3]; [14]): ≤ 0.05 µg/mL"
1.56 µg/mL,0.1 µg/mL,0.78 µg/mL,0.1 µg/mL,,<=0.05 ug ml-1,<=0.05 ug ml-1,≤ 0.05 µg/mL,CN1CCN(c2cc3c(cc2F)c(=O)c(C(=O)O)cn3C2CC2F)CC1 (stereo in doubt; 26) [listing 2 of 2 here],MIC (Escherichia coli [9]): ≤ 0.05 µg/mL; P' [5]: 7; MIC (Enterobacter cloacae [11]): ≤ 0.05 µg/mL; MIC (Escherichia coli [6]; [13]): 0.05 µg/mL; MIC (Pseudomonas aeruginosa; [17]): 0.2 µg/mL

# The remaining lines, values behind:
SMILES,MIC (Streptococcus pyogenes),MIC (Staphylococcus aureus [1]),MIC (Enterococcus faecalis),MIC [2],MIC (Pseudomonas aeruginosa),MIC (Klebsiella pneumoniae),MIC (Staphylococcus aureus [3]),MIC (Proteus vulgaris; [12]),further results
CN1CCN(c2nc3c(cc2F)c(=O)c(C(=O)O)cn3C2CC2F)CC1 (stereo in doubt; 36),6.25 µg/mL,0.39 µg/mL,1.56 µg/mL,0.39 µg/mL,0.2 µg/mL,0.2 µg/mL,0.2 µg/mL,,MIC (Proteus vulgaris): 0.2 µg/mL
CN1CCN(c2cc3c(cc2F)c(=O)c(C(=O)O)cn3C2CC2F)CC1 (stereo in doubt; 27) [listing 1 of 2 here],,,,,,,,,ID50 [4]: 0.92 µg/mL
CN1CCN(c2cc3c(cc2F)c(=O)c(C(=O)O)cn3C2CC2F)CC1 (stereo in doubt; 26) [listing 1 of 2 here],,,,,,,,,ID50 [4]: 0.31 µg/mL
CN1CCN(c2cc3c(cc2F)c(=O)c(C(=O)O)cn3[C@@H]2C[C@@H]2F)CC1 (stereo in doubt; 38) [listing 1 of 2 here],,,,,,,,,ID50 [4]: 0.18 µg/mL
CN1CCN(c2c(F)cc3c(=O)c(C(=O)O)cn(C4CC4F)c3c2F)CC1 (stereo in doubt; 30),3.13 µg/mL,0.1 µg/mL,0.78 µg/mL,0.2 µg/mL,0.1 µg/mL,<=0.05 ug ml-1,<=0.05 ug ml-1,,
CN1CCN(c2cc3c(cc2F)c(=O)c(C(=O)O)cn3C2CC2)CC1,,,,,,,,,IC50 (Escherichia coli [7]): 0.47 µg/mL; MIC (Escherichia coli [8]): 0.05 µg/mL; P' [5]: 20
CN1CCN(c2c(F)cc3c(=O)c(C(=O)O)cn(C4CC4F)c3c2F)CC1 (stereo in doubt; 31),100 µg/mL,1.56 µg/mL,25 µg/mL,3.13 µg/mL,0.78 µg/mL,0.2 µg/mL,1.56 µg/mL,≤ 0.05 µg/mL,MIC (Escherichia coli [9]; [13]): ≤ 0.05 µg/mL; MIC (Enterobacter cloacae [10]): ≤ 0.05 µg/mL
O=C(O)c1cn(C2CC2F)c2c(F)c(N3CCNCC3)c(F)cc2c1=O (stereo in doubt; 29),50 µg/mL,1.56 µg/mL,25 µg/mL,3.13 µg/mL,0.39 µg/mL,0.2 µg/mL,0.78 µg/mL,≤ 0.05 µg/mL,MIC (Escherichia coli [9]; [13]): 0.1 µg/mL; MIC (Enterobacter cloacae [10]): ≤ 0.05 µg/mL
O=C(O)c1cn(C2CC2)c2cc(N3CCNCC3)c(F)cc2c1=O [CIPROFLOXACIN],,,,,,,,≤ 0.05 µg/mL,"MIC (Escherichia coli [9]): ≤ 0.05 µg/mL; MIC (Staphylococcus aureus [1]; [14]): 0.1 µg/mL; MIC (Enterococcus faecalis; [15]): 0.78 µg/mL; MIC (Escherichia coli [6]; [13]): 0.025 µg/mL; ID50 [4]: 0.13 µg/mL; MIC [2, 16]: 0.2 µg/mL; MIC (Pseudomonas aeruginosa; [17]): ≤ 0.05 µg/mL; MIC (Klebsiella pneumoniae; [18]): ≤ 0.05 µg/mL; MIC (Staphylococcus aureus [3]; [14]): ≤ 0.05 µg/mL"
CN1CCN(c2cc3c(cc2F)c(=O)c(C(=O)O)cn3[C@@H]2C[C@@H]2F)CC1 (stereo in doubt; 39) [listing 2 of 2 here],,,,,,,,,ID50 [4]: 0.34 µg/mL
O=C(O)c1cn(C2CC2F)c2c(F)c(N3CCNCC3)c(F)cc2c1=O (stereo in doubt; 28),0.78 µg/mL,0.1 µg/mL,1.56 µg/mL,0.2 µg/mL,<=0.05 ug ml-1,<=0.05 ug ml-1,0.1 µg/mL,,MIC (Escherichia coli [9]): <=0.05 ug ml-1
O=C(O)c1cn(C2CC2F)c2cc(N3CCNCC3)c(F)cc2c1=O (stereo in doubt; 24),1.56 µg/mL,0.1 µg/mL,1.56 µg/mL,0.2 µg/mL,,,0.1 µg/mL,≤ 0.05 µg/mL,MIC (Escherichia coli [9]; [13]): ≤ 0.05 µg/mL; P' [5]: 0.16; MIC (Enterobacter cloacae [10]): ≤ 0.05 µg/mL; MIC (Pseudomonas aeruginosa; [17]): ≤ 0.05 µg/mL; MIC (Klebsiella pneumoniae; [18]): ≤ 0.05 µg/mL
C[C@H]1CN(c2c(F)cc3c(=O)c(C(=O)O)cn(C4CC4F)c3c2F)CCN1 (stereo in doubt; 32),1.56 µg/mL,0.1 µg/mL,0.78 µg/mL,0.2 µg/mL,0.1 µg/mL,<=0.05 ug ml-1,<=0.05 ug ml-1,,
C[C@@H]1CN(c2c(F)cc3c(=O)c(C(=O)O)cn(C4CC4F)c3c2F)CCN1 (stereo in doubt; 34),0.78 µg/mL,0.1 µg/mL,0.78 µg/mL,0.2 µg/mL,0.1 µg/mL,,≤ 0.05 µg/mL,,MIC (Proteus vulgaris): <=0.05 ug ml-1; MIC (Escherichia coli [9]; [13]): ≤ 0.05 µg/mL; MIC (Enterobacter cloacae [10]): ≤ 0.05 µg/mL; MIC (Klebsiella pneumoniae; [18]): 0.1 µg/mL
C[C@H]1CN(c2c(F)cc3c(=O)c(C(=O)O)cn(C4CC4F)c3c2F)CCN1 (stereo in doubt; 33),50 µg/mL,1.56 µg/mL,12.5 µg/mL,3.13 µg/mL,0.39 µg/mL,,0.78 µg/mL,≤ 0.05 µg/mL,MIC (Escherichia coli [9]; [13]): ≤ 0.05 µg/mL; MIC (Enterobacter cloacae [10]): ≤ 0.05 µg/mL; MIC (Klebsiella pneumoniae; [18]): 0.1 µg/mL
O=C(O)c1cn(C2CC2F)c2cc(N3CCNCC3)c(F)cc2c1=O (stereo in doubt; 25),50 µg/mL,0.78 µg/mL,12.5 µg/mL,0.78 µg/mL,0.1 µg/mL,0.1 µg/mL,0.39 µg/mL,,
CN1CCN(c2nc3c(cc2F)c(=O)c(C(=O)O)cn3C2CC2F)CC1 (stereo in doubt; 37),25 µg/mL,1.56 µg/mL,25 µg/mL,1.56 µg/mL,0.78 µg/mL,,0.78 µg/mL,0.2 µg/mL,MIC (Escherichia coli [9]; [13]): ≤ 0.05 µg/mL; MIC (Enterobacter cloacae [10]): ≤ 0.05 µg/mL; MIC (Klebsiella pneumoniae; [18]): 0.2 µg/mL
C[C@@H]1CN(c2c(F)cc3c(=O)c(C(=O)O)cn(C4CC4F)c3c2F)CCN1 (stereo in doubt; 35),50 µg/mL,1.56 µg/mL,12.5 µg/mL,3.13 µg/mL,0.78 µg/mL,0.2 µg/mL,,,MIC (Proteus vulgaris): 0.2 µg/mL; MIC (Staphylococcus aureus [3]; [14]): 0.78 µg/mL
